Data on 20 compounds can be found in ChEMBL document CHEMBL3763025, “Synthesis of novel diflunisal hydrazide-hydrazones as anti-hepatitis C virus agents and hepatocellular carcinoma inhibitors” (Eur J Med Chem, 2016).

The structures appear in SMILES notation. Activity calls are given as the source filed them. The calls are words filed in the database; no cut-off is given here.

The subject of data set [1] is Hepatitis C virus. Nature of the data set: Antiviral activity against HCV genotype 2a infected in Huh7.5 FGR-JC1-Rluc2A cells assessed as inhibition of viral replication at 50 uM after 42 hrs by MTS assay relative to control. It is filed as functional. The note with it: Hepacivirus hominis, Huh7.5, 42 h, in the assay text read “Renilla luciferase reporter assay” for “MTS assay”. The procedure, abridged:
(§1)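 Replicon reporter cells (Huh7/Rep-Feo1b or Huh7.5-FGR-JC1-Rluc2A) grown in DMEM with 10% fetal calf serum and 0.5 mg/mL G418 at 37°C, 5% CO2. Seeded at 1x10^4 per well, compound added 8 h after seeding at 50 µM for 42 h. Luciferase signal expressed relative to equivalent DMSO-treated controls. Average of three independent experiments.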

Data set [2] deals with Hepatitis C virus. Put plainly: Antiviral activity against HCV genotype 1b infected in Huh7/Rep-Feo1b cells assessed as inhibition of viral replication at 50 uM after 42 hrs by MTS assay relative to control. It counts as functional, Hepacivirus hominis. The note with it: Huh-7, 42 h. Summed up:
as §1

The subject of data set [3] is Hepacivirus hominis. Nature of the data set: Inhibition of HCV NS5B RNA dependent RNA polymerase using UTP/[alpha-32P]UTP as substrate at 50 uM after 1 hr by liquid scintillation counter analysis.
A short description of data set [4]: Cytotoxicity against human Huh7.5 cells assessed as cell viability after 42 hrs by MTS assay. It is filed as cell-based, Huh-7. Summed up:
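CC50 measured in parental Huh7.5 cells using the colorimetric MTS assay, with equal amounts of DMSO as control. Mean of three independent experiments with standard deviation.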

Data set [5] is described as follows: Selectivity index, ratio of CC50 for human Huh7.5 cells to EC50 for HCV genotype 1b infected in Huh7/Rep-Feo1b cells. Also on record: species or system Huh-7. Summed up:
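Selectivity index taken as the ratio of CC50 (MTS assay, parental Huh7.5 cells) to EC50 (dose-response curves at 8-10 concentrations, Huh7/Rep-Feo1b luciferase replicon, 42 h treatment).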

For data set [6], the system named is Hepatitis C virus. Nature of the data set: Antiviral activity against HCV genotype 1b infected in Huh7/Rep-Feo1b cells assessed as inhibition of viral replication after 42 hrs by MTS assay. The note with it: Huh-7, 42 h. It counts as functional, organism-based, Hepacivirus hominis. Summed up: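 Huh7/Rep-Feo1b replicon reporter cells kept in DMEM with 10% fetal calf serum and 0.5 mg/mL G418 at 37°C, 5% CO2. Cells seeded at 1x10^4 per well, dosed 8 h later and incubated 42 h with DMSO as control. Luciferase signal read relative to DMSO. EC50 derived from dose-response curves at 8-10 concentrations, mean of three independent experiments with standard deviation.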

Data set [7] can be described thus: Cytotoxicity against human Hep3B cells assessed as inhibition of cell proliferation after 72 hrs by sulforhodamine B assay. It counts as functional, cell-based, Hep 3B2. The procedure, abridged:
(§2)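 Liver cancer cells grown in DMEM or RPMI with 10% FCS, 2 mM L-glutamine and penicillin/streptomycin at 37°C, 5% CO2. Plated at 1000-3000 cells per well for 24 h, then exposed to 2.5–40 µM for 72 h. Cells TCA-fixed, stained with 0.4% sulforhodamine B in 1% acetic acid, dye solubilized in 10 mM Tris base, absorbance read at 515 nm. Normalized to DMSO, triplicate.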

A short description of data set [8]: Cytotoxicity against human SNU475 cells assessed as inhibition of cell proliferation after 72 hrs by sulforhodamine B assay. It counts as functional, cell-based, SNU-475. Summed up: as §2
The test system of data set [9] is Huh-7. Nature of the data set: Induction of apoptosis in human HuH7 cells assessed as nuclear condensation at IC50 after 72 hrs by hoechst 33258 staining based fluorescence microscopy. It is filed as functional, cell-based.
For data set [10], the system named is Huh-7. Put plainly: Induction of apoptosis in human HuH7 cells assessed as DNA fragmentation at IC50 after 72 hrs by hoechst 33258 staining based fluorescence microscopy. It is filed as functional, cell-based.
In data set [11] the test system is Huh-7. Put plainly: Induction of apoptosis in human HuH7 cells assessed as cleavage of PARP protein at IC50 after 72 hrs by Western blot analysis. It is filed as functional, cell-based. The procedure, abridged: (§3)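 Cells plated in 100 mm dishes. […] Western blot probed with anti-PARP to detect cleaved PARP, with β-actin as loading control.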
Data set [12] is described as follows: Cytotoxicity against human Mahlavu cells assessed as inhibition of cell proliferation after 72 hrs by sulforhodamine B assay. It is filed as functional, cell-based. The procedure, abridged: as §2
The subject of data set [13] is Mahlavu. Put plainly: Induction of apoptosis in human Mahlavu cells assessed as cleavage of PARP protein at IC50 after 72 hrs by Western blot analysis. It is filed as functional, cell-based. The procedure, abridged: as §3
For data set [14], the system named is HepG2. Put plainly: Cytotoxicity against human HepG2 cells assessed as inhibition of cell proliferation after 72 hrs by sulforhodamine B assay. It is filed as functional, cell-based. The procedure, abridged: as §2
The nature of data set [15]: Cytotoxicity against human FOCUS cells assessed as inhibition of cell proliferation after 72 hrs by sulforhodamine B assay. It counts as functional, cell-based. Summed up: as §2
Data set [16] can be described thus: Cell cycle arrest in human Mahlavu cells assessed as accumulation at subG1/G0 phase at IC50 after 72 hrs by propidium iodide staining-based Muse cell cycle analyzer. It counts as functional.
A short description of data set [17]: Cytotoxicity against human HuH7 cells assessed as inhibition of cell proliferation after 72 hrs by sulforhodamine B assay. It counts as functional, cell-based, Huh-7. Summed up: as §2

On to `O=C(N/N=C/c1ccc(C(F)(F)F)cc1)c1cc(-c2ccc(F)cc2F)ccc1O`, for which the inhibition at 50 µM in data set [1] was determined as 99%; in data set [2], 86%. For the same compound, in data set [3], the inhibition came to 12%. In data set [4], the CC50 at 42 h is under 50 µM.

Take `Cc1ccc(/C=N/NC(=O)c2cc(-c3ccc(F)cc3F)ccc2O)s1`: the inhibition at 50 µM in data set [1] was 95%; in [2], 64%. In data set [3], this compound registered an inhibition of 8%. Moreover, in data set [4], the CC50 at 42 h was over 50 µM.

As for `O=C(N/N=C/c1c(Cl)cccc1Cl)c1cc(-c2ccc(F)cc2F)ccc1O`, the inhibition at 50 µM turned out to be 96% in data set [1] and 72% in [2]. Also, in [3], the inhibition result is “inactive”. For the same compound, the CC50 at 42 h in data set [4] is under 50 µM.

For the compound `O=C(N/N=C/c1cccc(Oc2ccccc2)c1)c1cc(-c2ccc(F)cc2F)ccc1O`, the inhibition at 50 µM in [1] worked out at 99%; in data set [2] it was 92%. The inhibition in data set [3] was determined as 14%. For the same compound, the CC50 at 42 h in data set [4] was under 50 µM.

As to `O=C(N/N=C/c1c(F)cccc1Cl)c1cc(-c2ccc(F)cc2F)ccc1O`, the inhibition at 50 µM in data set [1] turned out to be 74%; in data set [2], 83%. Besides, the inhibition in data set [3] came out at 11%. Further, in [4], the CC50 at 42 h was over 50 µM. Besides, the “Ratio CC50/EC50” value in [5] is over 12.8. For the same compound, the EC50 in [6] amounted to 3.9 µM.

For `O=C(N/N=C/c1cccc2ccccc12)c1cc(-c2ccc(F)cc2F)ccc1O`, the inhibition at 50 µM is 70% in data set [1] and 79% in [2]. Moreover, the inhibition entry in data set [3] is “inactive”. Moreover, in data set [4], the 50% cytotoxic concentration (CC50) at 42 h was over 200 µM. The “Ratio CC50/EC50” value in [5] is reported as over 6.1. The EC50 in [6] turned out to be 16.5 µM.

Take `N#Cc1ccc(/C=N/NC(=O)c2cc(-c3ccc(F)cc3F)ccc2O)cc1`: the inhibition at 50 µM came to 82% in data set [1] and 77% in data set [2]. Besides, the inhibition entry in data set [3] was “inactive”. The CC50 at 42 h in [4] is over 200 µM. Moreover, the “Ratio CC50/EC50” value in data set [5] is recorded as over 16.9. Also, in [6], the EC50 came out at 11.8 µM.

Consider `O=C(N/N=C/c1cccs1)c1cc(-c2ccc(F)cc2F)ccc1O`, for which the inhibition at 50 µM in data set [1] was determined as 98%; in data set [2], 91%. Further, the inhibition in data set [3] came out at 17%. Moreover, the CC50 at 42 h in data set [4] is over 50 µM. Also, in [5], the “Ratio CC50/EC50” value is over 3.2. For the same compound, the EC50 in [6] turned out to be 15.6 µM.

Consider `O=C(N/N=C/c1cccc(C(F)(F)F)c1)c1cc(-c2ccc(F)cc2F)ccc1O`, for which the values for the inhibition at 50 µM in [1] and in data set [2] were 99% and 87%, respectively. The compound further registered an inhibition in [3] of 18%. The CC50 at 42 h in data set [4] was under 50 µM.

In the case of `O=C(N/N=C/c1ccc(Cl)c(Cl)c1)c1cc(-c2ccc(F)cc2F)ccc1O`, the inhibition at 50 µM in [1] turned out to be 95%; in data set [2], 66%. Also, the inhibition entry in data set [3] is “inactive”. Further, the CC50 at 42 h in [4] was under 50 µM.

On to `O=C(N/N=C/c1ccccc1Cl)c1cc(-c2ccc(F)cc2F)ccc1O`, for which the inhibition at 50 µM in [1] was 78%; in data set [2], 90%. Further, in data set [3], the inhibition was found to be 7%. The 50% cytotoxic concentration (CC50) at 42 h in [4] was under 50 µM.

For `O=C(N/N=C/c1c(F)cccc1F)c1cc(-c2ccc(F)cc2F)ccc1O`, the inhibition at 50 µM is 72% in data set [1] and 69% in [2]. Further, the inhibition entry in data set [3] was “inactive”. In data set [4], the CC50 at 42 h is over 100 µM.

Regarding `O=C(N/N=C/c1ccc2c(c1)OC(F)(F)O2)c1cc(-c2ccc(F)cc2F)ccc1O`, the inhibition at 50 µM was found to be 95% in data set [1] and 65% in [2]. Besides, in [3], the inhibition entry is “inactive”. Moreover, the CC50 at 42 h in data set [4] is under 50 µM.

Take `CCc1ccc(/C=N/NC(=O)c2cc(-c3ccc(F)cc3F)ccc2O)s1`: the inhibition at 50 µM came out at 96% in data set [1] and 65% in data set [2]. Besides, the inhibition result in [3] was “inactive”. The CC50 at 42 h in [4] is over 50 µM.

For `O=C(N/N=C/c1ccncc1)c1cc(-c2ccc(F)cc2F)ccc1O`, the inhibition at 50 µM in data set [1] is 23%; in data set [2], 33%. The inhibition in [3] was 7%. For the same compound, the CC50 at 42 h in data set [4] is over 50 µM.

For `O=C(N/N=C/c1cccnc1)c1cc(-c2ccc(F)cc2F)ccc1O`, the inhibition at 50 µM is 88% in data set [1] and 83% in data set [2]. Also, the inhibition in [3] was found to be 8%. The CC50 at 42 h in [4] is over 200 µM. Also, in data set [5], the “Ratio CC50/EC50” value is listed as over 24.7. For the same compound, the EC50 in data set [6] was 8.1 µM.

In the case of `O=C(N/N=C/c1ccccn1)c1cc(-c2ccc(F)cc2F)ccc1O`, the inhibition at 50 µM in [1] was 90%; in data set [2], 79%. Further, the IC50 in data set [7] (Homo sapiens, Hep3B, 72 h, read-out: IC50) was determined as 16.2 µM; in data set [8] (Homo sapiens, SNU-475, 72 h, read-out: IC50) it was 8.33 µM; in data set [12] it was 4.74 µM; in data set [14] (Homo sapiens, HepG2, 72 h, read-out: IC50), 10.3 µM; in [15] it was 9.29 µM; in [17] (Homo sapiens, Huh-7, 72 h, read-out: IC50) it was 10 µM. The inhibition entry in [3] is “inactive”. Also, the outcome in data set [9], in [10], in [13] and in [16] was Active. The result in data set [11] was inactive. In data set [4], the CC50 at 42 h is over 100 µM. Further, the “Ratio CC50/EC50” value in data set [5] is on record as over 25.6. For the same compound, the EC50 in data set [6] is 3.9 µM.

Take `O=C(N/N=C/c1cccc(Br)c1)c1cc(-c2ccc(F)cc2F)ccc1O`: the inhibition at 50 µM was 92% in data set [1] and 81% in data set [2]. In addition, the inhibition in data set [3] amounted to 9%. The CC50 at 42 h in data set [4] is under 50 µM.

For `O=C(N/N=C/c1ccc2ccccc2c1)c1cc(-c2ccc(F)cc2F)ccc1O`, the inhibition at 50 µM in data set [1] was 58%; in data set [2], 65%. In addition, the inhibition result in data set [3] is “inactive”. The CC50 at 42 h in [4] is over 100 µM.

As to `O=C(O)c1cc(-c2ccc(F)cc2F)ccc1O` [DIFLUNISAL], the IC50 entry is “Not Active” in data set [7] (hep 3b2); “Not Active” in data set [8] (snu-475); 51.7 µM in data set [12]; “Not Active” in data set [14] (hepg2); 29.8 µM in data set [15]; “Not Active” in data set [17] (huh-7). Besides, the outcome in data set [9] and in data set [10] was inactive.
